According to ChEMBL document CHEMBL3352557, “Design, synthesis and antimycobacterial activity of various 3-(4-(substitutedsulfonyl)piperazin-1-yl)benzo[d]isoxazole derivatives” (Eur J Med Chem, 2014):
Converted amounts (≈) assume the structure as drawn.

Assays:
[1] = tested on: Mycobacterium tuberculosis; test: Antimycobacterial activity against Mycobacterium tuberculosis H37Rv ATCC 27294 after 7 days by MABA method; assay type: functional; settings: H37Rv ATCC 27294, 168 h
Procedure, shortened: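 Two-fold serial dilutions in Middlebrook 7H9GC medium, final 50 to 0.78 µg/mL (DMSO stocks), inoculum 2 × 10^5 CFU/mL. Incubated at 37 °C for 7 days, then 10% Tween 80 and Alamar Blue added and incubated 24 h at 37 °C. Blue read as no growth, pink as growth. MIC is the lowest concentration preventing the blue-to-pink change. Isoniazid and rifampin served as positive controls.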

[2] = Cytotoxicity against mouse RAW264.7 cells assessed as inhibition of cell growth at 50 ug/mL after 72 hrs by MTT assay; assay type: cell-based; settings: read-out: GI
Procedure, shortened: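 RAW 264.7 mouse macrophage line treated at 50 µg/mL for 72 h. Viability was scored by cellular reduction of MTT to a formazan product in a non-radioactive cell proliferation assay.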

[3] = tested on: RAW264.7; test: Cytotoxicity against mouse RAW264.7 cells assessed as inhibition of cell growth after 72 hrs by MTT assay; assay type: cell-based; settings: RAW264.7, 72 h
Procedure, shortened: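 Mouse macrophage RAW 264.7 cells exposed to compound for 72 h. Viability was read as cellular conversion of MTT to formazan using a non-radioactive cell proliferation kit, and IC50 was taken from this.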

[4] = Selectivity index, ratio of IC50 for mouse RAW264.7 cells to MIC for Mycobacterium tuberculosis H37Rv ATCC 27294; assay type: toxicity; settings: read-out: Selectivity Index
[5] = tested on: Mycobacterium tuberculosis; test: Antimycobacterial activity against Mycobacterium tuberculosis H37Rv ATCC 27294 assessed as inhibition of cell growth at 6.25 ug/mL after 7 days by MABA method; assay type: functional; settings: H37Rv ATCC 27294, 168 h, read-out: GI
[6] = tested on: Mycobacterium tuberculosis; test: Antimycobacterial activity against Mycobacterium tuberculosis H37Rv ATCC 27294 assessed as inhibition of cell growth at 3.125 ug/mL after 7 days by MABA method; assay type: functional; settings: H37Rv ATCC 27294, 168 h, read-out: GI

SMILES: Clc1cccc2onc(N3CCNCC3)c12
- MIC [1]: 25 µg/mL (≈ 105 µM)

SMILES: O=S(=O)(c1ccc(OC(F)(F)F)cc1)N1CCN(c2noc3ccccc23)CC1
- MIC [1]: > 50 µg/mL

SMILES: Clc1ccc2c(N3CCNCC3)noc2c1
- MIC [1]: 12.5 µg/mL (≈ 52.6 µM)
- inhibition at 72 h, 50 ug/mL [2]: 24.1%
- IC50 [3]: 104 µg/mL (≈ 436 µM)
- selectivity ratio [4]: 8.29

SMILES: O=S(=O)(c1ccc(Br)cc1)N1CCN(c2noc3ccccc23)CC1
- MIC [1]: 50 µg/mL (≈ 118 µM)

SMILES: CS(=O)(=O)N1CCN(c2noc3c(Cl)cccc23)CC1
- MIC [1]: 25 µg/mL (≈ 79.2 µM)

SMILES: Cc1ccc(S(=O)(=O)N2CCN(c3noc4cccc(Cl)c34)CC2)cc1
- MIC [1]: 6.25 µg/mL (≈ 15.9 µM)
- inhibition at 72 h, 50 ug/mL [2]: 21.6%
- IC50 [3]: 116 µg/mL (≈ 295 µM)
- selectivity ratio [4]: 18.5
- inhibition of growth at 6.25 µg/mL [5]: 99%

SMILES: CS(=O)(=O)N1CCN(c2noc3ccccc23)CC1
- MIC [1]: 12.5 µg/mL (≈ 44.4 µM)
- inhibition at 72 h, 50 ug/mL [2]: 28.4%
- IC50 [3]: 88 µg/mL (≈ 313 µM)
- selectivity ratio [4]: 7.03

SMILES: O=[N+]([O-])c1ccc(S(=O)(=O)N2CCN(c3noc4c(Cl)cccc34)CC2)cc1
- MIC [1]: 50 µg/mL (≈ 118 µM)

SMILES: O=[N+]([O-])c1ccc(S(=O)(=O)N2CCN(c3noc4cc(Cl)ccc34)CC2)cc1
- MIC [1]: 25 µg/mL (≈ 59.1 µM)

SMILES: Cc1ccc(S(=O)(=O)N2CCN(c3noc4cc(Cl)ccc34)CC2)cc1
- MIC [1]: > 50 µg/mL

SMILES: O=S(=O)(c1ccccc1)N1CCN(c2noc3ccccc23)CC1
- MIC [1]: 3.12 µg/mL (≈ 9.09 µM)
- inhibition at 72 h, 50 ug/mL [2]: 5.82%
- IC50 [3]: 430 µg/mL (≈ 1250 µM)
- selectivity ratio [4]: 137
- inhibition of growth at 3.125 µg/mL [6]: 99%

SMILES: O=S(=O)(c1ccccc1)N1CCN(c2noc3cccc(Cl)c23)CC1
- MIC [1]: 25 µg/mL (≈ 66.2 µM)

SMILES: O=S(=O)(c1ccc(Br)cc1)N1CCN(c2noc3c(Cl)cccc23)CC1
- MIC [1]: 25 µg/mL (≈ 54.7 µM)

SMILES: O=S(=O)(c1ccc(Br)cc1)N1CCN(c2noc3cc(Cl)ccc23)CC1
- MIC [1]: > 50 µg/mL

SMILES: O=S(=O)(c1ccc(OC(F)(F)F)cc1)N1CCN(c2noc3c(Cl)cccc23)CC1
- MIC [1]: > 50 µg/mL

SMILES: c1ccc2c(N3CCNCC3)noc2c1
- MIC [1]: 6.25 µg/mL (≈ 30.8 µM)
- inhibition at 72 h, 50 ug/mL [2]: 36.8%
- IC50 [3]: 67.9 µg/mL (≈ 334 µM)
- selectivity ratio [4]: 10.8

SMILES: NNC(=O)c1ccncc1 [ISONIAZID]
- MIC [1]: 0.36 µg/mL (≈ 2.63 µM)

SMILES: O=S(=O)(c1ccc(OC(F)(F)F)cc1)N1CCN(c2noc3cccc(Cl)c23)CC1
- MIC [1]: 12.5 µg/mL (≈ 27.1 µM)
- inhibition at 72 h, 50 ug/mL [2]: 42.2%
- IC50 [3]: 59.3 µg/mL (≈ 128 µM)
- selectivity ratio [4]: 4.74

SMILES: O=S(=O)(c1ccc(OC(F)(F)F)cc1)N1CCN(c2noc3cc(Cl)ccc23)CC1
- MIC [1]: 12.5 µg/mL (≈ 27.1 µM)
- inhibition at 72 h, 50 ug/mL [2]: 18.1%
- IC50 [3]: 138 µg/mL (≈ 299 µM)
- selectivity ratio [4]: 11

SMILES: O=[N+]([O-])c1ccc(S(=O)(=O)N2CCN(c3noc4ccccc34)CC2)cc1
- MIC [1]: > 50 µg/mL

SMILES: O=S(=O)(c1ccccc1)N1CCN(c2noc3cc(Cl)ccc23)CC1
- MIC [1]: 25 µg/mL (≈ 66.2 µM)

SMILES: Clc1cccc2c(N3CCNCC3)noc12
- MIC [1]: 25 µg/mL (≈ 105 µM)

SMILES: CS(=O)(=O)N1CCN(c2noc3cccc(Cl)c23)CC1
- MIC [1]: > 50 µg/mL

SMILES: Cc1ccc(S(=O)(=O)N2CCN(c3noc4ccccc34)CC2)cc1
- MIC [1]: 50 µg/mL (≈ 140 µM)

SMILES: Cc1ccc(S(=O)(=O)N2CCN(c3noc4c(Cl)cccc34)CC2)cc1
- MIC [1]: > 50 µg/mL

SMILES: O=S(=O)(c1ccccc1)N1CCN(c2noc3c(Cl)cccc23)CC1
- MIC [1]: 25 µg/mL (≈ 66.2 µM)

SMILES: CO[C@H]1/C=C/O[C@@]2(C)Oc3c(C)c(O)c4c(O)c(c(/C=N/N5CCN(C)CC5)c(O)c4c3C2=O)NC(=O)/C(C)=C\C=C\[C@H](C)[C@H](O)[C@@H](C)[C@@H](O)[C@@H](C)[C@H](OC(C)=O)[C@@H]1C [RIFAMPIN]
- MIC [1]: 1 µg/mL (≈ 1.22 µM)

SMILES: O=[N+]([O-])c1ccc(S(=O)(=O)N2CCN(c3noc4cccc(Cl)c34)CC2)cc1
- MIC [1]: 50 µg/mL (≈ 118 µM)

SMILES: CS(=O)(=O)N1CCN(c2noc3cc(Cl)ccc23)CC1
- MIC [1]: > 50 µg/mL

SMILES: O=S(=O)(c1ccc(Br)cc1)N1CCN(c2noc3cccc(Cl)c23)CC1
- MIC [1]: 50 µg/mL (≈ 109 µM)
